Measurements gathered from unrelated publications.
Lines come from different studies, so protocols differ.
Target: Tyrosine-protein kinase Yes (YES1, Homo sapiens, UniProt P07947)

Compound	effect on	mode	method	tested at	quantity	value
COc1ncccc1-c1cnn2ccc(N3CCN(C(=O)OC(C)C)CC3)nc12	binding		competition with immobilised ligand	1 µM	remaining binding	100%
O=c1[nH]c2ccccc2n1C1CCN(Cc2ccc(-c3[nH]c4cc5ncnc5cc4nc3-c3ccccc3)cc2)CC1	cell-free assay			0.5 µM	remaining signal	90.8%
Cn1cncc1[C@@](O)(COc1ccc(C#N)cc1-c1ccc(OC(F)(F)F)cc1)c1ccc(C#N)cc1	cell-free assay		competition with immobilised ligand	1 µM	remaining binding	100%
Cn1cc(-c2cc(F)cc(N3CCn4c(cc5c4CCCC5)C3=O)c2CO)cc(Nc2ccc(N3CCN(C4COC4)CC3)cn2)c1=O	enzyme activity	inhibitor		0.1 µM	inhibition	11%
Nc1ncc(-c2nc(N3CCOCC3)nc(N3CCOCC3)n2)c(C(F)F)n1	binding		competition with immobilised ligand	10 µM	remaining binding	80%
Cc1nn(C)cc1-c1nc2c(N3CCN(Cc4ccc(Cl)cc4)CC3)c(Cl)cnc2[nH]1	binding		competition with immobilised ligand	1 µM	remaining binding	96%
C#Cc1n[nH]c2c(-c3cn([C@@H](C)c4ccccn4)c(=O)[nH]c3=O)cc(F)cc12	enzyme activity	inhibitor		0.1 µM	inhibition	-3.4%
CC(C)(C)c1cc(C=C(C#N)C#N)cc(Br)c1O	enzyme activity	inhibitor		0.5 µM	remaining activity	83%
